From ChEMBL document CHEMBL3997809, “Design and synthesis of a new series of 3,5-disubstituted isoxazoles active against Trypanosoma cruzi and Leishmania amazonensis” (Eur J Med Chem, 2017)
Calls of active or inactive are those of the source. The rule behind the calls is not given here.

Tests used:
[1] = system: Trypanosoma cruzi; experiment: Growth inhibition of Trypanosoma cruzi Tulahuen amastigote forms infected in human THP1 cells at 100 uM after 48 hrs relative to control; type: functional; conditions: THP-1, 48 h, read-out: GI
Procedure, shortened: (§1)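 PMA-differentiated THP-1 macrophages (4.0 × 10^4 cells/well, 100 ng/ml, 72 h) infected with trypomastigotes at 2:1 parasite/cell overnight at 37 °C. Washed, then 24 h more for amastigote transformation. Compounds added in triplicate for 48 h at 37 °C, 5% CO2. Read-out: CPRG 100 µM with 0.1% NP-40 for 16 h, OD 570/630 nm. Negative control DMSO 1%.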

[2] = system: Trypanosoma cruzi; experiment: Trypanocidal activity against Trypanosoma cruzi Tulahuen amastigote forms infected in human THP1 cells after 48 hrs; type: functional, cell-based; conditions: THP-1, 48 h; procedure, shortened: as §1
[3] = system: Trypanosoma cruzi; experiment: Trypanocidal activity against Trypanosoma cruzi Tulahuen trypomastigote forms at 3.9 to 250 uM after 72 hrs by MTT assay; type: functional
Procedure, shortened: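 Culture-derived Tulahuen trypomastigotes raised from infected L929 cells, 1.5 × 10^6 parasites/well. Compounds serially diluted from 250 to 3.9 µM, incubated 72 h at 37 °C, 5% CO2. Viability by MTT, OD 540 nm after dissolving formazan in DMSO. Negative control DMSO 1%.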

[4] = system: Leishmania amazonensis; experiment: Growth inhibition of Leishmania amazonensis MHOM/BR/77/LTB0016 amastigote forms expressing beta-galactosidase infected in human THP1 cells at 100 uM after 48 hrs relative to control; type: functional; conditions: for inhibition of growth at 100 µM: MHOM/BR/77/LTB0016, THP-1, 48 h, read-out: GI
Procedure, shortened: (§2)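 THP-1 cells seeded at 4.0 × 10^4 cells/well and differentiated with PMA 100 ng/ml for 72 h. Promastigotes (4-day culture) opsonized 1 h at 34 °C in RPMI-1640 with 10% heat-inactivated human B+ serum. Infection at 10:1 parasite/cell for 3 h at 34 °C, washed, then 24 h for amastigote transformation. Compound treatment in triplicate for 48 h at 34 °C. Read-out: CPRG 100 µM with 0.1% NP-40, 16 h, OD 570/630 nm. Negative control DMSO 1%.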

[5] = system: Leishmania amazonensis; experiment: Antileishmanial activity against Leishmania amazonensis MHOM/BR/77/LTB0016 amastigote forms expressing beta-galactosidase infected in human THP1 cells after 48 hrs; type: functional, cell-based; conditions: MHOM/BR/77/LTB0016, THP-1, 48 h; procedure, shortened: as §2
[6] = system: Trypanosoma cruzi; experiment: Antitrypanosomal activity against Trypanosoma cruzi trypomastigote forms; type: functional
[7] = Cytotoxicity against human THP1 cells assessed as reduction in cell viability after 72 hrs by MTT assay; type: cell-based; conditions: THP-1 cells
Procedure, shortened: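 PMA-differentiated THP-1 cells exposed to serial dilutions from 15.6 to 500 µM for 72 h at 37 °C, 5% CO2. Viability by MTT reduction to formazan, dissolved in DMSO, OD 540 nm. Gives CC50.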

[8] = Selectivity index, ratio of CC50 for human THP1 cells to IC50 for Trypanosoma cruzi Tulahuen amastigote forms infected in human THP1 cells; type: toxicity, cell-based; conditions: read-out: Ratio CC50/IC50
Procedure, shortened: (§3)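 Ratio of CC50 from the 72 h MTT assay in PMA-differentiated THP-1 cells to IC50 against intracellular amastigotes in THP-1 cells measured by CPRG read-out after 48 h.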

[9] = system: Leishmania amazonensis; experiment: Growth inhibition of Leishmania amazonensis MHOM/BR/77/LTB0016 amastigote forms expressing beta-galactosidase infected in human THP1 cells at 2 uM after 48 hrs relative to control; type: functional; conditions: MHOM/BR/77/LTB0016, THP-1, 48 h, read-out: GI; procedure, shortened: as §2
[10] = Selectivity index, ratio of CC50 for human THP1 cells to IC50 for Leishmania amazonensis MHOM/BR/77/LTB0016 amastigote forms expressing beta-galactosidase infected in human THP1 cells; type: toxicity, cell-based; conditions: read-out: Ratio CC50/IC50; procedure, shortened: as §3
[11] = target: Trypanothione reductase (Trypanosoma cruzi, UniProt P28593); experiment: Inhibition of Trypanosoma cruzi trypanothione reductase expressed in Escherichia coli BL21(DE3) using T(S)2 as substrate incubated for 30 mins in presence of NADPH measured for 30 mins
Sequence of Trypanothione reductase (P28593 whole entry): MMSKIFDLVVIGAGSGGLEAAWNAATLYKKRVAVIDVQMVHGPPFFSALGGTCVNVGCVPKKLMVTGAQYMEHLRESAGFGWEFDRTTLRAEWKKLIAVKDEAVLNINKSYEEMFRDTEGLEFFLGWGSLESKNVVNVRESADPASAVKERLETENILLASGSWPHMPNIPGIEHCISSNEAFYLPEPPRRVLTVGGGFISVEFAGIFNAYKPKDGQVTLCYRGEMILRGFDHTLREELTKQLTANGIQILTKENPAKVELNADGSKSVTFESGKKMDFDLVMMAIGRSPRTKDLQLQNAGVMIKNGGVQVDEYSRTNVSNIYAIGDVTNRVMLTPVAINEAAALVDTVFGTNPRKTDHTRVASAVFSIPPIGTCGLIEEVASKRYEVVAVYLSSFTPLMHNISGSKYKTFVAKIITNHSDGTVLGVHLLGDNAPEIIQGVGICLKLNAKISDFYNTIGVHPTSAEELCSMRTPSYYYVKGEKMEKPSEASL
Procedure, shortened: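 Enzyme purified by affinity chromatography. Then T(S)2 1 µM and compound in DMSO added, 30 min at 27 °C, followed by further DTNB. A412 followed for 30 min. Negative control DMSO 1%.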

[12] = system: Trypanosoma cruzi; experiment: Growth inhibition of Trypanosoma cruzi Tulahuen amastigote forms infected in human THP1 cells at 100 uM using compound after 1 week storage measured after 48 hrs; type: functional, cell-based
[13] = Chemical stability in DMSO after 1 week by mass spectrometric analysis; type: physicochemical; conditions: 168 h
[14] = system: Trypanosoma cruzi; experiment: Growth inhibition of Trypanosoma cruzi Tulahuen amastigote forms infected in human THP1 cells at 20 uM after 48 hrs relative to control; type: functional; conditions: THP-1, 48 h, read-out: GI; procedure, shortened: as §1

| SMILES | inhibition of growth at 100 µM [1] [%] | IC50 [2] [µM] | Activity [3] | inhibition of growth at 100 µM [4] [%] | IC50 [5] [µM] | also measured |
| --- | --- | --- | --- | --- | --- | --- |
| CC(=O)OC[C@H]1O[C@H](OCc2cc(-c3ccccc3)no2)[C@H](OC(C)=O)[C@@H](OC(C)=O)[C@@H]1OC(C)=O | 1.16 | > 100 | inactive | 2.06 | > 100 | – |
| OC[C@H]1O[C@H](OCc2cc(-c3ccc4c(c3)OCO4)no2)[C@H](O)[C@@H](O)[C@@H]1O | 2.93 | > 100 | inactive | 3.82 | > 100 | – |
| COc1ccc([C@H]2O[C@@H](c3ccc(OC)c(OC)c3)[C@@H](C)[C@@H]2C)cc1OC | – | – | – | – | – | IC50 [6]: 2.3 µM |
| COc1ccc(-c2cc(CO)on2)cc1OC | 0 | – | inactive | – | – | – |
| CC(=O)OCc1ccc(-c2cc(-c3ccc4c(c3)OCO4)no2)cc1 | 47.6 | 23.2 | inactive | 15.7 | > 100 | CC50 at 72 h [7]: > 500 µM; selectivity ratio [8]: > 21.5 |
| C[C@@H]1[C@H](O)[C@@H](C)/C=C/C=C/C=C/C=C/C=C/C=C/C=C/[C@H](O[C@@H]2O[C@H](C)[C@@H](O)[C@H](N)[C@@H]2O)C[C@@H]2O[C@](O)(C[C@@H](O)C[C@@H](O)[C@H](O)CC[C@@H](O)C[C@@H](O)CC(=O)O[C@H]1C)C[C@H](O)[C@H]2C(=O)O [AMPHOTERICIN B] | – | – | – | – | 0.14 | CC50 at 72 h [7]: 27.9 µM; inhibition of growth at 2 µM [9]: 81.6%; selectivity ratio [10]: 199 |
| OCc1cc(-c2ccccc2)no1 | 7.57 | > 100 | inactive | – | – | – |
| c1ccc(-c2cc(-c3ccccc3)on2)cc1 [3,5-DIPHENYLISOXAZOLE] | 29.4 | > 100 | inactive | 6.03 | > 100 | – |
| OCc1ccc(-c2cc(-c3ccc(F)cc3)no2)cc1 | 10.6 | > 100 | inactive | – | – | – |
| c1ccc(-c2cc(-c3ccc4c(c3)OCO4)no2)cc1 | 64.8 | 23 | inactive | – | – | CC50 at 72 h [7]: > 500 µM; selectivity ratio [8]: > 21.7; growth inhibition (GI) [4]: inactive |
| CC(=O)Nc1ccc(-c2cc(-c3ccccc3)no2)cc1 | 0 | – | inactive | – | – | – |
| COc1cc([C@@H]2O[C@@H](c3cc(OC)c(OC)c(OC)c3)[C@H](C)[C@H]2C)cc(OC)c1OC [GRANDISIN] | – | – | – | – | – | IC50 [6]: 3.7 µM |
| Cc1ccc(-c2cc(-c3ccc4c(c3)OCO4)no2)cc1 | 81.7 | 1.74 | inactive | 28.1 | > 100 | CC50 at 72 h [7]: 81.3 µM; selectivity ratio [8]: 46.7; IC50 [11]: > 100 µM |
| COc1ccc(-c2cc(CO)on2)cc1 | 9.32 | > 100 | inactive | – | – | – |
| Nc1ccc(-c2cc(-c3ccccc3)no2)cc1 | 73 | 90.4 | inactive | – | – | CC50 at 72 h [7]: 407 µM; selectivity ratio [8]: 4.5 |
| OC[C@H]1O[C@H](OCc2cc(-c3ccccc3)no2)[C@H](O)[C@@H](O)[C@@H]1O | 7.3 | > 100 | inactive | 4.57 | > 100 | – |
| O=C(O)c1cc(-c2ccccc2)no1 | 0 | – | inactive | – | – | – |
| COc1ccc(-c2cc(CN=[N+]=[N-])on2)cc1 | 60.4 | – | inactive | – | – | CC50 at 72 h [7]: < 15.6 µM; growth inhibition (GI) [12]: inactive; Stability [13]: Unstable |
| O=C(Cn1ccnc1[N+](=O)[O-])NCc1ccccc1 [BENZNIDAZOLE] | – | – | – | – | – | inhibition of growth at 20 µM [14]: 85.9%; CC50 at 72 h [7]: > 500 µM; selectivity ratio [8]: > 49.1 |
| O=[N+]([O-])c1ccc(-c2cc(-c3ccc(CO)cc3)on2)cc1 | 15.9 | > 100 | inactive | – | – | – |
| OCc1ccc(-c2cc(-c3ccccc3)no2)cc1 | 7.01 | > 100 | inactive | – | – | – |
| O=[N+]([O-])c1ccc(-c2cc(CO)on2)cc1 | 12.2 | > 100 | inactive | 4.98 | > 100 | – |
| OCc1ccc(-c2cc(-c3ccc4c(c3)OCO4)no2)cc1 | 65 | 5.26 | inactive | 0 | – | CC50 at 72 h [7]: 70.2 µM; selectivity ratio [8]: 13.3; IC50 [11]: > 100 µM |
| OCc1cc(-c2ccc3c(c2)OCO3)no1 | 1.95 | > 100 | inactive | – | – | – |
| COc1ccc(-c2cc(-c3ccc(CO)cc3)on2)cc1 | 5.77 | > 100 | inactive | – | – | – |
| CC(=O)OC[C@H]1O[C@H](OCc2cc(-c3ccc4c(c3)OCO4)no2)[C@H](OC(C)=O)[C@@H](OC(C)=O)[C@@H]1OC(C)=O | 3.15 | > 100 | inactive | 2.05 | > 100 | – |
| OCc1cc(-c2ccc(F)cc2)no1 | 8.27 | > 100 | inactive | 3.35 | > 100 | – |
| CC(C)(C)OC(=O)Nc1ccc(-c2cc(-c3ccccc3)no2)cc1 | 0 | – | inactive | – | – | – |
| COc1ccc(-c2cc(-c3ccc(CO)cc3)on2)cc1OC | 14.2 | > 100 | inactive | – | – | – |
